According to ChEMBL document CHEMBL2413060, “Synthesis, biological evaluation and molecular docking studies of some pyrimidine derivatives” (2013):

Tests used:
Format in all cases: functional
ACHN = assay: Cytotoxicity against human ACHN cells
MCF7 [1] = assay: Cytotoxicity against human MCF7 cells assessed as growth inhibition at 10 uM; details: read-out: GI
Outline: (§1)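 Single-dose screen on human tumour cell lines. Growth of treated cells is expressed as percent of untreated growth, plotted as a mean graph, and reported as percent growth inhibition.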

SF-268 = assay: Cytotoxicity against human SF268 cells
Outline: (§2)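 Five-dose in vitro screen on the full sixty human tumour cell line panel. Three response parameters derived per cell line: GI50, TGI and LC50, given in μM.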

NCI-H23 = assay: Cytotoxicity against human NCI-H23 cells; outline: as §2
HCT-15 = assay: Cytotoxicity against human HCT15 cells
NCI-H522 [2] = assay: Cytotoxicity against human NCI-H522 cells; outline: as §2
UACC-257 = assay: Cytotoxicity against human UACC257 cells
Outline: (§3)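 Five-dose in vitro screen across the full sixty-cell human tumour line panel. Three response parameters were derived from the dose-response data: GI50, TGI and LC50, expressed in μM/l.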

PC-3 [3] = assay: Cytotoxicity against human PC3 cells assessed as growth inhibition at 10 uM; details: read-out: GI; outline: as §1
HL-60(TB) = assay: Cytotoxicity against human HL-60(TB) cells
Outline: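 Run in the sixty human tumour cell line panel. The primary screen reports percent growth of treated cells, expressed as percentage growth inhibition. Compounds meeting the threshold inhibition criteria go on to the full-panel 5-dose assay, which gives three response parameters (GI50, TGI, LC50) in μM.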

Malme-3M [4] = assay: Cytotoxicity against human MALME-3M cells assessed as growth inhibition at 10 uM; details: read-out: GI
NCI-H522 [5] = assay: Cytotoxicity against human NCI-H522 cells assessed as growth inhibition at 10 uM; details: read-out: GI; outline: as §1
MCF7 [6] = assay: Cytotoxicity against human MCF7 cells; outline: as §2
HOP-92 = assay: Cytotoxicity against human HOP92 cells assessed as growth inhibition at 10 uM; details: read-out: GI
OVCAR-4 = assay: Cytotoxicity against human OVCAR4 cells; outline: as §2
HOP-62 = assay: Cytotoxicity against human HOP62 cells assessed as growth inhibition at 10 uM; details: read-out: GI
RPMI-8226 = assay: Cytotoxicity against human RPMI8226 cells; outline: as §2
DU-145 = assay: Cytotoxicity against human DU145 cells
PC-3 [7] = assay: Cytotoxicity against human PC3 cells; outline: as §2
Hs-578T [8] = assay: Cytotoxicity against human Hs578T cells assessed as growth inhibition at 10 uM; details: read-out: GI
T47D [9] = assay: Cytotoxicity against human T47D cells assessed as growth inhibition at 10 uM; details: read-out: GI; outline: as §1
Shigella flexneri = assay: Antibacterial activity against Shigella flexneri ATCC 15391 assessed as diameter of inhibition zone at 1 mg/ml after 24 hrs by cup diffusion method (reference value: 17 mm); details: ATCC 15391, 24 h, read-out: DIZ
HCC 2998 = assay: Cytotoxicity against human HCC2998 cells
Hs-578T [10] = assay: Cytotoxicity against human Hs578T cells
[11] = Cytotoxicity against human EKVX cells
SR = assay: Cytotoxicity against human SR cells; outline: as §2
NCI-H460 = assay: Cytotoxicity against human NCI-H460 cells; outline: as §2
MDA-MB-435 = assay: Cytotoxicity against human MDA-MB-435 cells; outline: as §2
MOLT-4 = assay: Cytotoxicity against human MOLT4 cells; outline: as §2
SNB-19 = assay: Cytotoxicity against human SNB19 cells; outline: as §2
Malme-3M [12] = assay: Cytotoxicity against human MALME-3M cells
NCI-H226 = assay: Cytotoxicity against human NCI-H226 cells; outline: as §2
U-251 = assay: Cytotoxicity against human U251 cells; outline: as §3
Pseudomonas aeruginosa = assay: Antibacterial activity against Pseudomonas aeruginosa ATCC 9027 assessed as diameter of inhibition zone at 1 mg/ml after 24 hrs by cup diffusion method (reference value: 16 mm); details: ATCC 9027, 24 h, read-out: DIZ
T47D [13] = assay: Cytotoxicity against human T47D cells; outline: as §2
CCRF-CEM = assay: Cytotoxicity against human CCRF-CEM cells
OVCAR-5 = assay: Cytotoxicity against human OVCAR5 cells; outline: as §2
LOX IMVI = assay: Cytotoxicity against human LOXIMVI cells
[14] = read-out: LC50 (the source's name)

Structure (SMILES): N#Cc1c(-c2ccccc2)nc(SCC2CO2)nc1N1CCOCC1 (stereo unspecified)
- GI50 (ACHN): 3.23 µM
- TGI (ACHN): > 100 µM
- CC50 (ACHN; [14]): > 100 µM
- inhibition of growth at 10 µM (MCF7 [1]): 55.2%
- GI50 (SF-268): 13 µM
- TGI (SF-268): > 100 µM
- CC50 (SF-268; [14]): > 100 µM
- GI50 (NCI-H23): 4.48 µM
- TGI (NCI-H23): > 100 µM
- CC50 (NCI-H23; [14]): > 100 µM
- GI50 (HCT-15): 4.06 µM
- TGI (HCT-15): > 100 µM
- CC50 (HCT-15; [14]): > 100 µM
- GI50 (NCI-H522 [2]): 72.5 µM
- TGI (NCI-H522 [2]): > 100 µM
- CC50 (NCI-H522 [2]; [14]): > 100 µM
- GI50 (UACC-257): 50.7 µM
- TGI (UACC-257): > 100 µM
- CC50 (UACC-257; [14]): > 100 µM
- inhibition of growth at 10 µM (PC-3 [3]): 63.9%
- GI50 (HL-60(TB)): 34.1 µM
- TGI (HL-60(TB)): > 100 µM
- CC50 (HL-60(TB); [14]): > 100 µM
- inhibition of growth at 10 µM (Malme-3M [4]): 74.3%
- inhibition of growth at 10 µM (NCI-H522 [5]): 42.1%
- GI50 (MCF7 [6]): 3.92 µM
- TGI (MCF7 [6]): > 100 µM
- CC50 (MCF7 [6]; [14]): > 100 µM
- inhibition of growth at 10 µM (HOP-92): 81.7%
- GI50 (OVCAR-4): 85.1 µM
- TGI (OVCAR-4): > 100 µM
- CC50 (OVCAR-4; [14]): > 100 µM
- inhibition of growth at 10 µM (HOP-62): 45.7%
- GI50 (RPMI-8226): 14.1 µM
- TGI (RPMI-8226): 91.8 µM
- CC50 (RPMI-8226; [14]): > 100 µM
- GI50 (DU-145): 13.4 µM
- TGI (DU-145): > 100 µM
- CC50 (DU-145; [14]): > 100 µM
- GI50 (PC-3 [7]): 22.1 µM
- TGI (PC-3 [7]): > 100 µM
- CC50 (PC-3 [7]; [14]): > 100 µM
- inhibition of growth at 10 µM (Hs-578T [8]): 50%
- inhibition of growth at 10 µM (T47D [9]): 84.6%
- zone of inhibition at 1000 µg/mL (Shigella flexneri): 18 mm
- GI50 (HCC 2998): 0.253 µM
- TGI (HCC 2998): 18.2 µM
- CC50 (HCC 2998; [14]): > 100 µM
- GI50 (Hs-578T [10]): 1.15 µM
- TGI (Hs-578T [10]): 6.09 µM
- CC50 (Hs-578T [10]; [14]): > 100 µM
- GI50 [11]: 3.65 µM
- TGI [11]: > 100 µM
- CC50 [11, 14]: > 100 µM
- GI50 (SR): 33.3 µM
- TGI (SR): > 100 µM
- CC50 (SR; [14]): > 100 µM
- GI50 (NCI-H460): 10.3 µM
- TGI (NCI-H460): > 100 µM
- CC50 (NCI-H460; [14]): > 100 µM
- GI50 (MDA-MB-435): 6.71 µM
- TGI (MDA-MB-435): > 100 µM
- CC50 (MDA-MB-435; [14]): > 100 µM
- GI50 (MOLT-4): 28.9 µM
- TGI (MOLT-4): > 100 µM
- CC50 (MOLT-4; [14]): > 100 µM
- GI50 (SNB-19): 84.5 µM
- TGI (SNB-19): > 100 µM
- CC50 (SNB-19; [14]): > 100 µM
- GI50 (Malme-3M [12]): 2.56 µM
- TGI (Malme-3M [12]): > 100 µM
- CC50 (Malme-3M [12]; [14]): > 100 µM
- GI50 (NCI-H226): 10.1 µM
- TGI (NCI-H226): > 100 µM
- CC50 (NCI-H226; [14]): > 100 µM
- GI50 (U-251): 22.1 µM
- TGI (U-251): > 100 µM
- CC50 (U-251; [14]): > 100 µM
- zone of inhibition at 1000 µg/mL (Pseudomonas aeruginosa): 17 mm
- GI50 (T47D [13]): 3.59 µM
- TGI (T47D [13]): 22.5 µM
- CC50 (T47D [13]; [14]): > 100 µM
- GI50 (CCRF-CEM): > 100 µM
- TGI (CCRF-CEM): > 100 µM
- CC50 (CCRF-CEM; [14]): > 100 µM
- GI50 (OVCAR-5): 1.7 µM
- TGI (OVCAR-5): > 100 µM
- CC50 (OVCAR-5; [14]): > 100 µM
- GI50 (LOX IMVI): 6.48 µM
- TGI (LOX IMVI): > 100 µM
- CC50 (LOX IMVI; [14]): > 100 µM
